Screens as filed in PubChem.
Exocytosis inh – blocks lytic granule exocytosis. TALL-104 LAMP-1 surface exposure, flow cytometry; cells stimulated with thapsigargin and PMA. inhibition, % at 10 µM. 0.66% of 360,000 active;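 active = inhibition above about 55%, limit read from the data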
ABHD5-PLIN5 inh – blocks binding of human ABHD5 to perilipin-5; Q00G26+Q8WTS1; Split G. princeps luciferase complementation, luminescence, 4 h; inhibition, % at 4 µM; 0.78% of 360,000 active;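 active = inhibition above the mean inhibition across every tested compound plus 3 SD, cut at about 22% in these data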;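 note: 0% = DMSO only wells and the 100% control is not disclosed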
Target sequence (Q00G26 whole entry, looked up): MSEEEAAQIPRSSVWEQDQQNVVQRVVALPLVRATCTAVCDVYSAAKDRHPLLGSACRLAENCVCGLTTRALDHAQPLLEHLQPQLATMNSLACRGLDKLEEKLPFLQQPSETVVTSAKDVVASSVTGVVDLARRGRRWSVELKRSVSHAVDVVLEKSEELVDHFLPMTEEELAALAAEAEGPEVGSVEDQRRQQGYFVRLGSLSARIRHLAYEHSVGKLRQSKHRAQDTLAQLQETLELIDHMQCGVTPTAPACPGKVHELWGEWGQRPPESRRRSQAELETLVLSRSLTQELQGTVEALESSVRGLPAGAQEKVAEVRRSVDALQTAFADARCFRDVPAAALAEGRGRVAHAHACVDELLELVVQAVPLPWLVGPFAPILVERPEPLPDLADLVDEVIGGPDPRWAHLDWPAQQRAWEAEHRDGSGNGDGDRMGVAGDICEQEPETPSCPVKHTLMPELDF
Target sequence (Q8WTS1 whole entry, looked up): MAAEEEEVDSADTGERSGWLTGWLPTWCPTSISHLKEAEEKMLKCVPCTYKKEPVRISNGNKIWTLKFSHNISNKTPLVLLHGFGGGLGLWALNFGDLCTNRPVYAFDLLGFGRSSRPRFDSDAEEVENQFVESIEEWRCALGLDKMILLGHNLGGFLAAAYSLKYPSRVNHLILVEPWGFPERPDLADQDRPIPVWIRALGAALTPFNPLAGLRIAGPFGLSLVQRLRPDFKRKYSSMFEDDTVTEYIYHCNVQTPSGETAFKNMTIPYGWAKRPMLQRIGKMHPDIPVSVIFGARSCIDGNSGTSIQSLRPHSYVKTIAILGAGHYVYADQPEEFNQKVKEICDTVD
HKDC1 inh – blocks human hexokinase HKDC1 activity. Q2TB90. recombinant HKDC1, G6PDH/diaphorase resazurin coupled fluorescence. inhibition, % at 20 µM. 0.16% of 340,000 active;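 active = inhibition above about 35% when tested at 20 µM, limit read from the data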;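 note: plate controls were DMSO wells with enzyme for no effect and DMSO wells lacking enzyme for full effect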
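Test system: recombinant HKDC1 (HK5) hexokinase enzyme, produced in-house / Doses: 20 µM test compound, 1% DMSO / Timing: 90 min, room temperature / Detection: G6PDH/diaphorase-coupled fluorescence, 1 mM NADP, 100 µM resazurin, 525/613 nm / Control set: DMSO wells with and without enzyme mix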
PfG6PD inh – PfG6PD (Plasmodium falciparum) enzyme inhibition; 0.78% of 350,000 active; inhibition, % at 20 µM; PfGluPho enzyme, NADPH resazurin-diaphorase fluorescence;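 active = inhibition reaching at least a set limit at 20 µM in the primary screen, cut at about 59% in these data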;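 note: 0% = DMSO wells with substrate and 100% = DMSO wells lacking glucose-6-phosphate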
* = called active by the depositor; nt = not tested or not shown. This is a sample that favours compounds with a hit; in the whole collection about 2.2% have one here.

SMILES	Exocytosis inh	ABHD5-PLIN5 inh	HKDC1 inh	PfG6PD inh
O=[N+]([O-])c1ccc(N/N=C/c2ccccc2O)cc1	65*	-1	2	34
CCOC(=O)c1c(-c2ccncc2)csc1N	0	3	3	16
Cn1c(=O)c([N+](=O)[O-])c(Cl)c2ccccc21	71*	34*	4	18
S=c1[nH]nc(-c2ccccn2)n1/N=C/c1ccc(-c2ccccc2Br)o1	1	-5	10	8
CC(NCCC(Cc1ccccc1)c1ccco1)c1ccccc1 (configuration not stated)	-1	6	0	-5
COc1ccc(S(=O)(=O)Nc2ccc(-n3cnnn3)cc2)cc1[N+](=O)[O-]	-4	-5	6	-7
COc1ccc2nc(NC(=O)CSc3n[nH]c(N)n3)sc2c1	5	4	6	-4
O=C(CC(SCCO)c1ccc([N+](=O)[O-])cc1)c1ccco1 (configuration not stated)	-1	23*	-3	-1
COc1ccc(C)cc1NC(=O)CSc1nnc(-c2cc(C)[nH]n2)n1N	-6	0	-3	4
CC(=O)O[C@@H]1[C@@]2(C)O[C@H]2CC[C@]23O[C@H]2[C@H](OC3=O)C2=C(C)C(=O)O[C@@]21O	-3	23*	1	-1
CCOc1ccc(Cl)cc1/C=N/O	-3	-3	14	2
COc1cc(/C=C/C(=O)c2ccc(NS(=O)(=O)c3ccc(C)cc3)cc2)cc(OC)c1O	1	38*	23	12
Cc1cc(Sc2nnc(/N=C/N(C)C)s2)c2ccccc2n1	-11	18	7	5
Cc1ccc(S(=O)(=O)N2C[C@H]3n4c(=O)ccc(=O)n4C[C@H](OC(=O)NCc4ccccc4)[C@@]3(O)C2)cc1	-4	19	nt	2
Cc1ccc(C)c(NC(=O)c2ccccc2C(=O)c2ccccc2)c1	2	-4	nt	nt
CN(C)c1ccc(N=Cc2cccn2C)cc1	8	2	8	77*
O=S(=O)(O)c1cc(O)c2c(O)c(N=Nc3cc(Cl)ccc3O)c(S(=O)(=O)O)cc2c1	7	24*	1	-22
Cc1cc(Cl)ccc1OCCNC(=S)NC(=O)c1cccnc1	-2	-2	-3	-27
O=c1c2c(-c3ccco3)csc2nc(SCc2cn3cccnc3n2)n1-c1ccccc1	-1	48*	4	58
O=C(Nc1ccc(N2CCOCC2)c(Cl)c1)c1cc2ccccc2o1	4	1	2	126*
Cc1cccc(C)c1NC(=O)c1nc(S(=O)(=O)Cc2ccccc2)ncc1Cl	47	71*	2	28
CCc1ccc(/C=N/NC(=O)c2cc(-c3cccc([N+](=O)[O-])c3)n[nH]2)cc1	76*	8	4	6
CC(=O)c1sc(NCc2ccc(C)cc2)nc1C	-7	1	-4	-16
NC(=S)N=Nc1c(O)[nH]c2ccc(F)cc12	0	-2	9	-10
O=C(O)c1cc(-c2ccc(/C=C3/SC(=S)N(Cc4ccccc4)C3=O)o2)ccc1Cl	90*	5	6	-6
SMILES	Exocytosis inh	ABHD5-PLIN5 inh	HKDC1 inh	PfG6PD inh
CC(Nc1cc(N2CCN(C(=O)C(C)(C)C)CC2)ccc1[N+](=O)[O-])c1ccccc1 (configuration not stated)	2	1	1	24
COc1ccc(O)c(/C=N/NC(=S)NCCc2ccccc2)c1	33	-4	-24	-8
COCCn1c(SCC(=O)Nc2ccc(NC(=O)c3ccco3)c(OC)c2)nc2ccccc2c1=O	94*	8	15	-11
Nc1ccc2ccc(O)cc2c1	-9	1	15	32
O=C(CSc1nc(-c2ccc(F)cc2)nc2c1Cc1ccccc1O2)Nc1cccc(C(=O)O)c1	6	13	57*	-39
C/C(=C\c1ccccc1F)C(=O)c1c(C)cc(C)[nH]c1=O	4	-4	-5	-1
O=C(NC1CCN(S(=O)(=O)c2cccc(Cl)c2)CC1)C1CCCCC1	16	-9	3	-17
CCCCN(C=O)c1c(CC)nc2ccc(C(=O)NCc3cccs3)cn12	-4	1	nt	nt
CCC(CC)C(=O)Oc1c(C(=O)N(C)C)cccc1-c1ccccc1	9	2	-3	0
O=[N+]([O-])c1cnc(Sc2ccncn2)s1	61*	18	-1	19
NC(=S)N=Nc1c(O)n(CCCl)c2ccc(Br)cc12	78*	4	-2	-13
CC(=O)Oc1oc(-c2ccccc2)nc1C=Nc1ccc(N(C)C)cc1	94*	1	3	10
CCN(C(=O)COC(=O)c1ccc(-n2c(C)ccc2C)cc1)c1c(N)n(Cc2ccccc2)c(=O)[nH]c1=O	3	8	6	7
Cc1ccccc1NC(=O)/C=C/c1ccc([N+](=O)[O-])s1	6	29*	8	29
Cc1ccc(S(=O)(=O)NNc2ccccc2)c(C)c1	-1	-5	-12	83*
CNC(=O)C1C(=S)NC(N)=C(C#N)C1c1ccccc1 (configuration not stated)	69*	-25	2	42
S=C(NCCc1ccccc1)NC1CC2CCC(C1)N2Cc1ccccc1 (configuration not stated)	1	2	-5	2
